# Reference: ChEMBL document CHEMBL1143838, “Candida albicans and Candida dubliniensis respond differently to echinocandin antifungal agents in vitro” (2007)
# Activity calls are given as the source filed them. The rule behind the calls is not given here. *1 amine or outer side, *2 acyl side, *3 side chain or, on linkers, in order; H or OH if unused. Where a SMILES comes first, the peptide text is derived from it. Bridges are numbered along the chain shown (N, C = ends). [ ]: non-standard residue; d: D form. The star is where a group is joined. pTerphenylCO(4''-OnC5H11) = CCCCCOc1ccc(-c2ccc(-c3ccc(C(=O)*)cc3)cc2)cc1; Orn(4R-OH,5R-OH) = O=C([C@H](C[C@@H](O)[C@@H](O)N[*:3])N[*:1])[*:2]; hTyr(3S-OH,4S-OH) = N[C@H](C(=O)O)[C@H](O)[C@@H](O)c1ccc(O)cc1; Pro(3S-OH,4S-Me) = C[C@H]1CN[C@H](C(=O)O)[C@H]1O; Hyp = O=C(O)[C@@H]1C[C@@H](O)CN1
# How the values were obtained:
# [1] = system: Candida albicans; experiment: Antifungal activity against Candida albicans SCS140136P after 24 hrs by EUCAST test; type: functional
# Outline: (§1)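 EUCAST broth microdilution with aqueous doubling dilutions of drug. Inoculum grown overnight at 30°C in NGY, then added to MOPS-buffered RPMI 1640 with 2% glucose at an initial 10^5 yeasts/ml. Incubated 35°C for 24 h. MICs taken from triplicate spectrophotometric dose-response data as 50% and 80% growth-reduction endpoints.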
# [2] = system: Pichia kudriavzevii; experiment: Antifungal activity against Candida krusei ATCC 6258 after 24 hrs by EUCAST test; type: functional; settings: ATCC 6258, 24 h
# Outline: (§2)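 Yeasts were grown overnight at 30°C in NGY, then inoculated at 10^5 yeasts/ml initial concentration into MOPS-buffered RPMI 1640 with 2% glucose containing aqueous doubling dilutions of drug. Plates were held at 35°C for 24 h. MICs came from triplicate spectrophotometric dose-response data at 50% and 80% growth-reduction endpoints. Trailing meant a >100-fold gap between these endpoints; paradoxical meant regrowth ≥5% above the curve minimum.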
# [3] = system: Candida dubliniensis; experiment: Antifungal activity against Candida dubliniensis SCS17154969-2 after 24 hrs by EUCAST test; type: functional; outline: as §2
# [4] = system: Candida dubliniensis; experiment: Antifungal activity against Candida dubliniensis ANSA 23a after 24 hrs by EUCAST test; type: functional; outline: as §2
# [5] = system: Candida dubliniensis; experiment: Antifungal activity against Candida dubliniensis Leic952 after 24 hrs by CLSI M27-A test; type: functional
# Outline: (§3)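 Broth microdilution with echinocandins as aqueous doubling dilutions. Yeasts were grown overnight at 30°C in NGY and seeded at 10^3 yeasts/ml initial concentration in MOPS-buffered RPMI 1640, then incubated at 35°C for 24 h. The MIC was read visually as the lowest concentration giving a marked decrease in visible growth; paradoxical or trailing growth was noted.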
# [6] = system: Candida albicans; experiment: Antifungal activity against Candida albicans T26 after 24 hrs by EUCAST test; type: functional; outline: as §1
# [7] = system: Candida albicans; experiment: Antifungal activity against Candida albicans JIMS132203 after 24 hrs by EUCAST test; type: functional; outline: as §1
# [8] = system: Candida dubliniensis; experiment: Antifungal activity against Candida dubliniensis 90/033 after 24 hrs by EUCAST test; type: functional; outline: as §1
# [9] = system: Candida albicans; experiment: Antifungal activity against Candida albicans B06-341 after 24 hrs by EUCAST test; type: functional; outline: as §1
# [10] = system: Candida dubliniensis; experiment: Antifungal activity against Candida dubliniensis Leic952 after 24 hrs by EUCAST test; type: functional; outline: as §2
# [11] = system: Candida dubliniensis; experiment: Antifungal activity against Candida dubliniensis ANSA 23a after 24 hrs by CLSI M27-A test; type: functional, organism-based; outline: as §3
# [12] = system: Candida albicans; experiment: Antifungal activity against Candida albicans HK04M102095 after 24 hrs by CLSI M27-A test; type: functional
# Outline: (§4)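 CLSI M27-A broth microdilution with aqueous doubling dilutions of drug. Inoculum grown overnight at 30°C in NGY medium, then added to MOPS-buffered RPMI 1640 at an initial 10^3 yeasts/ml. Incubated 35°C for 24 h. MIC read visually as the lowest concentration giving a marked decrease in visible growth; paradoxical or trailing growth noted.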
# [13] = system: Candida dubliniensis; experiment: Antifungal activity against Candida dubliniensis ST after 24 hrs by EUCAST test; type: functional; outline: as §2
# [14] = system: Candida parapsilosis; experiment: Antifungal activity against Candida parapsilosis ATCC 22019 after 24 hrs by CLSI M27-A test; type: functional; settings: Lodderomyces parapsilosis, ATCC 22019, 24 h; outline: as §3
# [15] = system: Candida dubliniensis; experiment: Antifungal activity against Candida dubliniensis KR after 24 hrs by EUCAST test; type: functional; outline: as §2
# [16] = system: Candida albicans; experiment: Antifungal activity against Candida albicans Y109 after 24 hrs by CLSI M27-A test; type: functional; outline: as §4
# [17] = system: Candida albicans; experiment: Antifungal activity against Candida albicans NR2 after 24 hrs by EUCAST test; type: functional; outline: as §1
# [18] = system: Candida albicans; experiment: Antifungal activity against Candida albicans T25 after 24 hrs by CLSI M27-A test; type: functional; outline: as §4
# [19] = system: Candida albicans; experiment: Antifungal activity against Candida albicans SCS68858 after 24 hrs by CLSI M27-A test; type: functional; outline: as §4
# [20] = system: Candida dubliniensis; experiment: Antifungal activity against Candida dubliniensis 81/060 after 24 hrs by CLSI M27-A test; type: functional, organism-based; outline: as §4
# [21] = system: Candida albicans; experiment: Antifungal activity against Candida albicans T25 after 24 hrs by EUCAST test; type: functional; outline: as §1
# [22] = system: Candida dubliniensis; experiment: Antifungal activity against Candida dubliniensis 75/043 after 24 hrs by CLSI M27-A test; type: functional; outline: as §4
# [23] = system: Candida albicans; experiment: Antifungal activity against Candida albicans AM2003/0083 after 24 hrs by CLSI M27-A test; type: functional; outline: as §4
# [24] = system: Candida albicans; experiment: Antifungal activity against Candida albicans NR4 after 24 hrs by CLSI M27-A test; type: functional; outline: as §4
# [25] = system: Candida albicans; experiment: Antifungal activity against Candida albicans HK04M102095 after 24 hrs by EUCAST test; type: functional; outline: as §1
# [26] = system: Candida albicans; experiment: Antifungal activity against Candida albicans JIMS101103 after 24 hrs by CLSI M27-A test; type: functional, organism-based; outline: as §4
# [27] = system: Candida albicans; experiment: Antifungal activity against Candida albicans NR3 after 24 hrs by EUCAST test; type: functional; outline: as §1
# [28] = system: Candida dubliniensis; experiment: Antifungal activity against Candida dubliniensis KR after 24 hrs by CLSI M27-A test; type: functional; outline: as §3
# [29] = system: Candida dubliniensis; experiment: Antifungal activity against Candida dubliniensis ST after 24 hrs by CLSI M27-A test; type: functional; outline: as §3
# [30] = system: Candida parapsilosis; experiment: Antifungal activity against Candida parapsilosis ATCC 22019 after 24 hrs by EUCAST test; type: functional; settings: Lodderomyces parapsilosis, ATCC 22019, 24 h; outline: as §2
# [31] = system: Candida dubliniensis; experiment: Antifungal activity against Candida dubliniensis 910Aa after 24 hrs by EUCAST test; type: functional; outline: as §1
# [32] = system: Candida dubliniensis; experiment: Antifungal activity against Candida dubliniensis SCS59662 after 24 hrs by CLSI M27-A test; type: functional; outline: as §3
# [33] = system: Candida dubliniensis; experiment: Antifungal activity against Candida dubliniensis SCS65875C after 24 hrs by EUCAST test; type: functional; outline: as §2
# [34] = system: Candida dubliniensis; experiment: Antifungal activity against Candida dubliniensis IK after 24 hrs by CLSI M27-A test; type: functional; outline: as §3
# [35] = system: Candida albicans; experiment: Antifungal activity against Candida albicans NR3 after 24 hrs by CLSI M27-A test; type: functional; outline: as §4
# [36] = system: Candida dubliniensis; experiment: Antifungal activity against Candida dubliniensis SCS17154969-1 after 24 hrs by CLSI M27-A test; type: functional; outline: as §3
# [37] = system: Candida dubliniensis; experiment: Antifungal activity against Candida dubliniensis SCSBB417709 after 24 hrs by CLSI M27-A test; type: functional; outline: as §3
# [38] = system: Candida dubliniensis; experiment: Antifungal activity against Candida dubliniensis 90/033 after 24 hrs by CLSI M27-A test; type: functional; outline: as §4
# [39] = system: Candida dubliniensis; experiment: Antifungal activity against Candida dubliniensis SCS59662 after 24 hrs by EUCAST test; type: functional; outline: as §2
structure (smiles),measurement,setting,value
"CCCCCOc1ccc(-c2ccc(-c3ccc(C(=O)N[C@H]4C[C@@H](O)[C@@H](O)NC(=O)[C@@H]5[C@@H](O)[C@@H](C)CN5C(=O)[C@H]([C@@H](C)O)NC(=O)[C@H]([C@H](O)[C@@H](O)c5ccc(O)cc5)NC(=O)[C@@H]5C[C@@H](O)CN5C(=O)[C@H]([C@@H](C)O)NC4=O)cc3)cc2)cc1 [ANIDULAFUNGIN] ({pTerphenylCO(4''-OnC5H11)}-[Orn(4R-OH,5R-OH)]T[Hyp][hTyr(3S-OH,4S-OH)]T[Pro(3S-OH,4S-Me)]; lactam 1-C)",MIC50,[1],≤ 0.032 µg/mL
same,MIC50,[2],0.063 µg/mL
same,MIC50,[3],0.063 µg/mL
same,MIC50,[4],≤ 0.032 µg/mL
same,MIC50,[5],≤ 0.032 µg/mL
same,MIC50,[6],0.5 µg/mL
same,MIC50,[7],≤ 0.032 µg/mL
same,MIC50,[8],8 µg/mL
same,MIC50,[9],0.13 µg/mL
same,MIC50,[10],8 µg/mL
same,Activity,[11],Active
same,MIC50,[12],≤ 0.032 µg/mL
same,MIC50,[13],≤ 0.032 µg/mL
same,MIC50,[14],0.5 µg/mL
same,MIC50,[15],≤ 0.032 µg/mL
same,MIC50,[16],0.25 µg/mL
same,MIC50,[17],0.25 µg/mL
same,MIC50,[18],1 µg/mL
same,MIC50,[19],≤ 0.032 µg/mL
same,Activity,[20],Active
same,MIC50,[21],0.5 µg/mL
same,MIC50,[22],≤ 0.032 µg/mL
same,MIC50,[23],≤ 0.032 µg/mL
same,MIC50,[24],0.25 µg/mL
same,MIC50,[25],≤ 0.032 µg/mL
same,Activity,[26],Active
same,MIC50,[27],1 µg/mL
same,MIC50,[28],≤ 0.032 µg/mL
same,MIC50,[29],≤ 0.032 µg/mL
same,MIC50,[30],0.5 µg/mL
same,MIC50,[31],≤ 0.032 µg/mL
same,MIC50,[32],≤ 0.032 µg/mL
same,MIC50,[33],≤ 0.032 µg/mL
same,MIC50,[34],≤ 0.032 µg/mL
same,MIC50,[35],1 µg/mL
same,MIC50,[36],≤ 0.032 µg/mL
same,MIC50,[37],≤ 0.032 µg/mL
same,MIC50,[38],≤ 0.032 µg/mL
same,MIC50,[39],≤ 0.032 µg/mL
